Active and inactive are the calls of the source. The rule behind the calls is not given here.
Key:
MDA-MB-468 [1] = assay: Antiproliferative activity against human breast cancer cell line MDA468; format: functional
Outline: (§1)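 Cells kept in RPMI 1640 with 2 mM L-glutamine and 10% FCS at 37 °C, 5% CO2. Seeded 5 × 10³/well, left 24 h to adhere, then exposed 72 h to 0.1 nM–100 µM final (DMSO stocks diluted in medium, n = 8). MTT 400 µg/mL final added at dosing and at 72 h, 4 h at 37 °C. Formazan dissolved in DMSO:glycine pH 10.5, A550 read. GI50 from triplicate tests.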

MCF7 [2] = assay: Antiproliferative activity against human breast cancer cell line MCF7; format: functional; outline: as §1
HCC 2998 [3] = assay: Antiproliferative activity against human colon cancer cell line HCC2998; format: functional; outline: as §1
KM12 [4] = assay: Antiproliferative activity against human colon cancer cell line KM12; format: functional; outline: as §1
MDA-MB-468 [5] = assay: Ability to induce CYP1A1 protein expression in […] human breast cancer cell line MDA468; format: functional, cell-based
Outline: (§2)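 Whole-cell lysates from untreated cultures and from cells exposed 24 h to 10 nM–10 µM compound. Protein-normalized samples heated 95 °C 5 min, run on 10% SDS-PAGE and electroblotted to PVDF. Probed with polyclonal anti-human CYP1A1/1A2 antiserum and an alkaline phosphatase secondary, developed with BCIP/NBT. Recombinant CYP1A1 served as positive control for the 52 kDa band.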

MCF7 [6] = assay: Ability to induce CYP1A1 protein expression in […] human breast cancer cell line MCF7; format: functional, cell-based; outline: as §2
KM12 [7] = assay: Ability to induce CYP1A1 protein expression in sensitive human colon cancer cell line KM12; format: functional, cell-based; outline: as §2
HCC 2998 [8] = assay: Ability to induce CYP1A1 protein expression in sensitive human colon cancer cell line HCC2998; format: functional, cell-based; outline: as §2

Row | SMILES | GI50 (MDA-MB-468 [1]) [µM] | GI50 (MCF7 [2]) [µM] | GI50 (HCC 2998 [3]) [µM] | GI50 (KM12 [4]) [µM] | Activity (MDA-MB-468 [5]) | Activity (MCF7 [6]) | Activity (KM12 [7]) | Activity (HCC 2998 [8])
1 | COc1ccc(-c2nc3cc(F)ccc3s2)cc1 | 0.33 | 0.49 | 12.4 | 24.6 | – | – | – | –
2 | COc1ccc(-c2nc3cc(F)ccc3s2)c(OC)c1OC | 0.12 | 0.023 | 0.037 | 14.2 | – | – | – | –
3 | COc1ccc(-c2nc3cc(F)ccc3s2)cc1F | 0.64 | 0.87 | 13.7 | 20.6 | – | – | – | –
4 | COc1ccc(-c2nc3ccccc3s2)cc1OC | 0.53 | 52.7 | 42.5 | 74.2 | Active | Active | – | –
5 | Oc1ccc(-c2nc3ccccc3s2)cc1O | 0.22 | 2.19 | 6.99 | 15.6 | – | – | – | –
6 | Oc1ccc(-c2nc3cc(F)ccc3s2)cc1O | 0.19 | 0.72 | 1.64 | 13 | – | – | – | –
7 | COc1ccc(-c2nc3cc(Br)ccc3s2)cc1OC | 0.77 | 13.6 | 20 | 65.2 | – | – | – | –
8 | COc1ccc(-c2nc3cc(F)ccc3s2)cc1Br | 0.42 | 0.85 | 3.45 | 6.7 | – | – | – | –
9 | COc1cc(-c2nc3cc(F)ccc3s2)cc(OC)c1OC | 0.0021 | 0.0019 | 21.1 | 13 | – | – | – | –
10 | COc1ccc(-c2nc3cc(F)ccc3s2)cc1I | 0.36 | 0.82 | 0.94 | 6.9 | – | – | – | –
11 | COc1cc(OC)cc(-c2nc3cc(F)ccc3s2)c1 | 0.31 | 1.23 | 5.21 | 7.55 | – | – | – | –
12 | CCOc1ccc(-c2nc3cc(F)ccc3s2)cc1OCC | 0.055 | – | – | 38.5 | – | – | – | –
13 | COc1cc(-c2nc3cc(F)ccc3s2)cc(O)c1OC | 0.088 | 0.653 | 6.49 | 47.5 | – | – | – | –
14 | COc1cc(-c2nc3cc(F)ccc3s2)ccc1O | 0.17 | 0.75 | 1.04 | 47.3 | – | – | – | –
15 | COc1ccc(-c2nc3c(F)cccc3s2)cc1OC | 0.005 | 0.005 | 1.06 | 0.85 | – | – | – | –
16 | Cc1cc(-c2nc3cc(F)ccc3s2)ccc1N | < 0.0001 | – | > 100 | > 100 | – | – | – | –
17 | COCOc1ccc(-c2nc3cc(F)ccc3s2)cc1OC | 0.048 | 0.065 | 53.5 | 19.2 | – | – | – | –
18 | COc1ccc(-c2nc3cc(F)ccc3s2)cc1Cl | 0.48 | 0.76 | 2.5 | 7.05 | – | – | – | –
19 | COc1ccc(-c2nc3ccc(F)cc3s2)cc1OC | 0.005 | 0.062 | 6.21 | 24.1 | – | – | – | –
20 | Fc1ccc2sc(-c3ccc4c(c3)OCO4)nc2c1 | 0.57 | 20.7 | 22.3 | 25.1 | Active | Active | – | –
21 | COc1ccc(-c2nc3cc(F)ccc3s2)cc1O | 0.05 | 0.5 | 7.6 | 18.4 | – | – | – | –
22 | c1ccc2sc(-c3ccc4c(c3)OCO4)nc2c1 | 0.8 | 57.8 | 68.3 | 98.6 | – | – | – | –
23 | COc1ccc(-c2nc3cc(F)ccc3s2)cc1C | 0.058 | 0.048 | 0.54 | 18.6 | – | – | – | –
24 | COc1ccc(-c2nc3cc(F)ccc3s2)cc1OC | < 0.0001 | – | – | 0.29 | Active | Active | inactive | inactive
25 | COc1ccc(-c2nc3cc(Cl)ccc3s2)cc1OC | 1 | 27.9 | 4.88 | 12.4 | – | – | – | –
26 | Cc1cc(-c2nc3ccccc3s2)ccc1N | < 0.0001 | – | > 100 | > 100 | – | – | – | –
27 | CCOc1cc(-c2nc3cc(F)ccc3s2)ccc1OC | 0.092 | 0.08 | 3.32 | 5.42 | – | – | – | –
